Assay results of several laboratories.
Compare with care: the assays were run in different laboratories.
Target: Ephrin type-A receptor 4 (EPHA4, Homo sapiens, UniProt P54764)

read-out | action | method | tested at | endpoint | value | SMILES
enzyme activity | inhibitor |  | 0.3 µM | inhibition | 1% | CCN(CC)CCNC(=O)c1c(C)[nH]c(/C=C2\C(=O)Nc3ccc(F)cc32)c1C
cell-free assay |  | competition with immobilised ligand | 1 µM | remaining binding | 100% | COc1ccc2cc(OCC3(C(=O)O)CN(C(=O)c4ccc(F)cc4)C3)ccc2c1
enzyme activity | inhibitor | radiometric | 1 µM | remaining activity | 97% | CC(C)(C)c1nc(-c2cccc(NS(=O)(=O)c3c(F)cccc3F)c2F)c(-c2ccnc(N)n2)s1
enzyme activity | inhibitor |  | 10 µM | remaining activity | 116% | Cc1sc(C(=O)NC2COC2)cc1-n1cc(NC(=O)Nc2c(F)cccc2Cl)cn1
enzyme activity | inhibitor |  | 0.1 µM | inhibition | 0.3% | CC/C(=N\NC(=O)NCc1cccc(O)c1)c1ccc(O)c(C)c1O
cell-free assay |  |  | 23.5 nM | remaining signal | 22% | Cc1ccc(C(=O)Nc2ccc(CN3CCN(C)CC3)c(C(F)(F)F)c2)cc1C#Cc1cnc2cccnn12
cell-free assay |  | competition with immobilised ligand | 1 µM | remaining binding | 99% | Cc1c(NC(=O)c2cc(C(N)=O)nc3cc(F)ccc23)c(C(F)(F)F)nn1Cc1ccc(C#N)cc1
enzyme activity | inhibitor | radiometric | 1 µM | inhibition | 83% | CNC(=O)c1cc2c(Oc3ccc(NC(=O)C4(C(=O)Nc5ccc(F)cc5)CC4)cc3)ccnc2cc1OC
enzyme activity | inhibitor |  | 0.3 µM | inhibition | 7% | CNC(=O)c1cc(Oc2ccc(NC(=O)Nc3ccc(Cl)c(C(F)(F)F)c3)cc2)ccn1
enzyme activity | inhibitor |  | 1 µM | inhibition | 10% | COc1cc2ncnc(Nc3ccc(Oc4ccccc4)c(C)c3C)c2cc1OC
enzyme activity | inhibitor |  | 10 µM | remaining activity | 82% | CCCOc1ccc(OC)c(F)c1C(=O)c1ccc(C(=O)N[C@@H]2CNC[C@H]2NC(=O)c2ccc3[nH]ncc3c2)cc1
enzyme activity | inhibitor |  | 1 µM | remaining activity | 98.8% | CC(C)(O)[C@H]1CC[C@H](Nc2ccc3ncc(-c4cccc(C(F)(F)F)c4)n3n2)CC1
cell-free assay |  |  | 0.5 µM | remaining signal | 85.2% | N#CCCc1ccc2c(c1)-c1[nH]c3ccc([N+](=O)[O-])cc3c1CC(=O)N2
cell-free assay |  | competition with immobilised ligand | 1 µM | remaining binding | 100% | Cc1nc(N2CC[C@@H](O)C2)ncc1-c1cc(C(F)(F)F)cc2[nH]ncc12
enzyme activity | inhibitor |  | 10 µM | remaining activity | 85% | CCN(CC)c1ccc(C2=NNC(=O)CC2C)cc1[N+](=O)[O-] (stereo not shown)
cell-free assay |  | competition with immobilised ligand | 0.1 µM | remaining binding | 98% | CS(=O)(=O)N1CCCC(NC(=O)[C@H](CCC2CCCCC2)NC(=O)c2ccc(CNC(=O)c3cnc4ccccn34)cc2)C1 (stereo partly shown)
enzyme activity | inhibitor |  | 10 µM | remaining activity | 105% | Cn1c(=O)n(-c2ccc(C(C)(C)C#N)cc2)c2c3cc(-c4cnc5ccccc5c4)ccc3ncc21
enzyme activity | inhibitor | radiometric | 1 µM | remaining activity | 104% | Cc1cnc(NC2CCOCC2)nc1-n1cnc(C(=O)NC(CN)c2cc(F)cc(Cl)c2)c1 (stereo not shown)
enzyme activity | inhibitor |  | 1 µM | remaining activity | 99% | COc1cc(Cl)c(C(=O)N[C@@H](CN[C@H]2CC[C@@H](N)CC2)Cc2ccc(C#N)cc2)cc1-c1ccc(CN[C@H](C)c2ccc(C)cc2)o1
cell-free assay |  | competition with immobilised ligand | 0.1 µM | remaining binding | 76% | CS(=O)(=O)N1CCCC(NC(=O)[C@H](CCC2CCCCC2)NC(=O)c2ccc(CNc3ncnc4c3nnn4-c3ccccc3)cc2)C1 (stereo partly shown)
enzyme activity | inhibitor |  | 10 µM | remaining activity | 103% | Oc1cccc(-c2nc(N3CCOCC3)c3oc4ncccc4c3n2)c1
cell-free assay |  | competition with immobilised ligand | 1 µM | remaining binding | 100% | CCC(=O)N[C@@H]1CC[C@H](C(=O)N(C)c2ccc(-c3nc4ccccc4o3)cc2)C1
enzyme activity | inhibitor |  | 0.3 µM | inhibition | 3% | Cc1ccc(Nc2nccc(N(C)c3ccc4c(C)n(C)nc4c3)n2)cc1S(N)(=O)=O
cell-free assay |  | competition with immobilised ligand | 1 µM | remaining binding | 90% | C[C@@H](c1cccc(C#N)c1)n1cc(Cl)cc(C(N)=O)c1=N
enzyme activity | inhibitor | radiometric | 10 µM | remaining activity | 41% | COc1cc(Nc2cnc(C#N)c(O[C@H](C)CN(C)C)n2)ncc1-c1cnn(C)c1
